Data set [1] relates to S. pombe Dcp1/2 complex. Briefly: Decapping assay of short capped transcripts with SpDcp1/2. As to conditions: 34 nt RNA capped with the analog, SpDcp1/2 complex, 30°C. The data set is classed as biochemical, Schizosaccharomyces pombe. The method, boiled down: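 Short 34-nt capped RNAs were transcribed with […] from EcoRI-linearized pSP-luc+. NTPs were 0.1 mM final and cap dinucleotide 0.5 mM final, for 45 min at 37°C, then DNase-treated and column-purified. 20 ng RNA was digested with 50 or 200 nM S. pombe Dcp1/2 in 10 mM Hepes pH 7.5, 100 mM KOAc, 2 mM Mg(OAc)2, 2 mM DTT at 30°C. No-enzyme controls were run. Products were separated on 15% PAGE/7 M urea with SYBR Gold. Decapping % is upper-band loss over upper plus lower bands, mean ± SD of two experiments.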

The subject of data set [2] is rabbit reticulocyte lysates (RRLs). Briefly: Translation efficiency of capped luciferase mRNA in RRL. The data set is classed as biochemical. The note with it: for relative cap-dependent translation efficiency: ApppG-capped mRNA translation subtracted before normalization to m^7GpppG; for relative translation efficiency: luciferase mRNA capped with the analog, normalized to m^7GpppG-capped mRNA. In outline: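 Capped, polyadenylated luciferase mRNAs were made with SP6 polymerase from a PCR template, then DNase-treated and purified. Flexi RRL (40% lysate, 0.01 mM amino acids, 1 mM Mg acetate, 190 mM K acetate) was preincubated 60 min at 30°C, then translated 60 min at 30°C with four mRNA concentrations. Luminescence versus mRNA was linearly fitted and normalized to m7GpppG-capped mRNA, optionally after subtracting ApppG-capped mRNA. Means are from 2–3 repeats of each of two mRNA syntheses.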

In data set [3] the test system is mouse eIF4E. The note with it: 20°C, cited from earlier work; for ΔG°: Gibbs free energy of binding; for KAS (cap–eIF4E): equilibrium association constant, mouse eIF4E.
In data set [4] the test system is mammalian cells. As to conditions: mRNA capped with the analog; cited from earlier work.

“And” between values parts separate entries of the source, which are not always exact repeats. Equal values may be shown once. Marks after values point to notes of the source that are not given here.

As for `CO[C@@H]1[C@H](O)[C@@H](COP(=O)([O-])OP(O)(=S)OP(=O)(O)OC[C@H]2O[C@@H](n3cnc4c(=O)[nH]c(N)nc43)[C@H](O)[C@@H]2O)O[C@H]1[n+]1cn(C)c2c(=O)[nH]c(N)nc21` (single isomer, unassigned) [m2^7,2′-OGppSpG D2, m2^7,2′-OGppSpG], in data set [1], the “Decapping % 5 min” value is on record as 47.3 ± 10.6%, the “Decapping % 15 min” value is on record as 51.4 ± 15.6% and the “Decapping % 30 min” value stood at 57.4 ± 10.7%. Also, in data set [2], the “relative cap-dependent translation efficiency” value is given as 2.83 ± 0.26 and the relative translation efficiency was 2.54 ± 0.66. Moreover, in data set [3], the “ΔG°” value is −9.77 ± 0.07^a kcal·mol^−1 and the “KAS (cap–eIF4E)” value was 19.3 ± 2.2^a μM^−1. For the same compound, the mRNA half-life in data set [4] was 4.28 ± 0.067 h.
Turning to `CO[C@@H]1[C@H](O)[C@@H](COP(=O)(O)OP(=O)([O-])OP(=O)(O)OC[C@H]2O[C@@H](n3cnc4c(=O)[nH]c(N)nc43)[C@H](O)[C@@H]2O)O[C@H]1n1c[n+](C)c2c(O)nc(N)nc21` [m2^7,2′-OGpppG], in data set [1], the “Decapping % 5 min” value is 68.9 ± 0.4%, the “Decapping % 15 min” value stood at 78.6 ± 2.4% and the “Decapping % 30 min” value was 79.7 ± 7.5%. Also, in data set [2], the “relative cap-dependent translation efficiency” value turned out to be 1.96 ± 0.43 and the relative translation efficiency was found to be 1.81 ± 0.32. In data set [3], the “ΔG°” value is −9.42 ± 0.02^b kcal·mol^−1. The mRNA half-life in data set [4] was 2.58 ± 0.15 h.
Turning to `COC1C(O)[C@@H](COP(=O)(O)OP(=O)([S-])OP(=O)(O)OP(=O)(O)OC[C@H]2O[C@@H](n3cnc4c(=O)[nH]c(N)nc43)C(O)C2O)O[C@H]1n1c[n+](C)c2c(O)nc(N)nc21` (mixture of isomers) [m2^7,2′-OGppSppG D1D2, m2^7,2′-OGppSppG], in data set [1], the “Decapping % 5 min” value turned out to be 57.9 ± 14.6%, the “Decapping % 15 min” value worked out at 65.6 ± 18.0% and the “Decapping % 30 min” value is 71.6 ± 17.2%. Moreover, in data set [2], the “relative cap-dependent translation efficiency” value stood at 2.80 ± 0.83 and the relative translation efficiency is reported as 2.51 ± 0.59. In data set [3], the “ΔG°” value was −11.33 ± 0.02^c kcal·mol^−1 and the “KAS (cap–eIF4E)” value is reported as 282 ± 12^c μM^−1.
With `Cn1c[n+]([C@@H]2O[C@H](COP(=O)(O)OP(=O)([O-])OP(=O)(O)OC[C@H]3O[C@@H](n4cnc5c(=O)[nH]c(N)nc54)[C@H](O)[C@@H]3O)[C@@H](O)[C@H]2O)c2nc(N)[nH]c(=O)c21` [m^7GpppG], in data set [2], the “relative cap-dependent translation efficiency” value is given as 1 and the relative translation efficiency came out at 1. Moreover, in data set [3], the “ΔG°” value was −9.35 ± 0.03^a kcal·mol^−1; the “KAS (cap–eIF4E)” value was 9.4 ± 0.4 μM^−1 and 9.4 ± 0.4^a μM^−1.
Regarding `CO[C@@H]1[C@H](O)[C@@H](COP(=O)([O-])OP(O)(=S)OP(=O)(O)OC[C@H]2O[C@@H](n3cnc4c(=O)[nH]c(N)nc43)[C@H](O)[C@@H]2O)O[C@H]1[n+]1cn(C)c2c(=O)[nH]c(N)nc21` (single isomer, unassigned) [m2^7,2′-OGppSpG D1, m2^7,2′-OGppSpG], in data set [1], the “Decapping % 5 min” value amounted to 47.5 ± 9.0%, the “Decapping % 15 min” value was 56.1 ± 11.5% and the “Decapping % 30 min” value is listed as 60.9 ± 12.1%. For the same compound, in data set [2], the “relative cap-dependent translation efficiency” value is reported as 2.27 ± 0.10 and the relative translation efficiency stood at 2.07 ± 0.18. Moreover, in data set [3], the “ΔG°” value is listed as −10.23 ± 0.02^a kcal·mol^−1; the “KAS (cap–eIF4E)” value was 43.1 ± 1.4 μM^−1 and 43.1 ± 1.4^a μM^−1. Also, the mRNA half-life in data set [4] is 3.08 ± 0.333 h.
Turning to `CO[C@H]1[C@@H](O)[C@H]([n+]2cn(C)c3c(=O)[nH]c(N)nc32)O[C@@H]1COP(=O)([O-])OP(=O)(O)OP(=O)(O)OC[C@H]1O[C@@H](n2cnc3c(=O)[nH]c(N)nc32)[C@H](O)[C@@H]1O` [m2^7,3′-OGpppG], in data set [2], the “relative cap-dependent translation efficiency” value stood at 1.99 ± 0.81 and the relative translation efficiency is on record as 1.83 ± 0.64. Moreover, in data set [3], the “ΔG°” value is −9.40 ± 0.02^a kcal·mol^−1 and the “KAS (cap–eIF4E)” value is given as 10.2 ± 0.3^a μM^−1.
As for `C[n+]1cn(C2OC(COP(=O)(O)OP(=O)(O)OP(=O)(O)OP(=O)(O)OP(=O)(O)OCC3OC(n4cnc5c(=O)[nH]c(N)nc54)C(O)C3O)C(O)C2O)c2nc(N)[nH]c(=O)c21` (stereo not drawn) [m^7Gp5G], in data set [3], the “ΔG°” value is on record as −11.71 ± 0.06^b kcal·mol^−1 and the “KAS (cap–eIF4E)” value is recorded as 543 ± 55^b μM^−1.
In the case of `Nc1nc2c(ncn2[C@@H]2O[C@H](COP(=O)(O)OP(=O)(O)OP(=O)(O)OC[C@H]3O[C@@H](n4cnc5c(N)ncnc54)[C@H](O)[C@@H]3O)[C@@H](O)[C@H]2O)c(=O)[nH]1` [ApppG], in data set [2], the “relative cap-dependent translation efficiency” value is given as 0.00 and the relative translation efficiency worked out at 0.16 ± 0.04.
For “m2^7,2′-OGpppSpG [m2^7,2′-OGpppSpG D1D2]”, in data set [1], the “Decapping % 5 min” value came to 72.7 ± 1.9%, the “Decapping % 15 min” value is recorded as 78.3 ± 1.0% and the “Decapping % 30 min” value is reported as 79.5 ± 3.5%. Also, in data set [3], the “ΔG°” value is reported as −10.99 ± 0.01^c kcal·mol^−1 and the “KAS (cap–eIF4E)” value is on record as 158 ± 2^c μM^−1.
Take `CO[C@@H]1[C@H](O)[C@@H](COP(=O)(O)OP(=O)([O-])OP(=O)(O)OP(=O)(O)OC[C@H]2O[C@@H](n3cnc4c(=O)[nH]c(N)nc43)[C@H](O)[C@@H]2O)O[C@H]1n1c[n+](C)c2c(O)nc(N)nc21` [m2^7,2′-OGppppG]: in data set [1], the “Decapping % 5 min” value was found to be 73.4 ± 7.6%, the “Decapping % 15 min” value was 78.4 ± 9.4% and the “Decapping % 30 min” value is on record as 82.9 ± 11.3%. For the same compound, in data set [2], the “relative cap-dependent translation efficiency” value is 1.94 ± 0.56 and the relative translation efficiency was determined as 1.79 ± 0.43. Moreover, in data set [3], the “ΔG°” value was −10.73 ± 0.04^b kcal·mol^−1 and the “KAS (cap–eIF4E)” value was 99.8 ± 6.0^b μM^−1.

Source of the values: article PMC5175369 (Nucleic Acids Research, 2016).
